Compound activity from PubChem BioAssay.
Hits are enriched below; roughly 4.5% of the tested compounds scored in any of these assays.
MDM2 E3 inh: MDM2-luciferase reporter signal enhancers, primary screen, MDM2 E3 ligase inhibitor project, cell-based, luminescence, 1536-well; 0.11% of 210,000 active; AID 1230, 2008; cell-based MDM2 ubiquitination luciferase reporter, 2 h; 0 = plate control, 100 = twice control, blank-subtracted; signal enhancement, % at 5 µM; E3 ubiquitin-protein ligase Mdm2 (Homo sapiens), Q00987;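 active = signal enhancement of 30% or more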;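 also: luminescence tracks abundance of the self-degrading MDM2-luciferase fusion protein; higher signal means inhibition of MDM2 E3 ligase activity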
Target sequence (Q00987 whole entry, looked up, the tested form may be a part): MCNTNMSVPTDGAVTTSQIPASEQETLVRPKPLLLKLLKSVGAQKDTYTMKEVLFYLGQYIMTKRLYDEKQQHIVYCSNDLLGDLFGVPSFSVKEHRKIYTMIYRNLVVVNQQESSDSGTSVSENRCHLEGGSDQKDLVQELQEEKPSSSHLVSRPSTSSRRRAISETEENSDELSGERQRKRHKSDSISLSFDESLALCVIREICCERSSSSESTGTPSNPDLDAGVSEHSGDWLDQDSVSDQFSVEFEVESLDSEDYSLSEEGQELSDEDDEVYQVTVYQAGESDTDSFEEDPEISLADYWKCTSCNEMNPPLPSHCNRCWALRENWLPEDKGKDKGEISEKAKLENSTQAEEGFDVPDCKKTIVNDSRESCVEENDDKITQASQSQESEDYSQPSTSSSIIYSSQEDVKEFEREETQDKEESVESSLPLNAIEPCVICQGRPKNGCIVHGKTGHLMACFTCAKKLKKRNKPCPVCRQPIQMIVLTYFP
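test system = mammalian cells stably expressing self-ubiquitinating, self-degrading MDM2 E3–luciferase fusion | quantity = 2000 cells/well | incubation = cell settling 4 h, compound treatment 2 h, both 37 °C | signal = luminescence with SteadyLite reagent, 15 min at room temperature | evaluation = % enhancement relative to plate controls after blank subtraction | benchmarks = plate controls and plate blanks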
STAT1 act: STAT1 signaling activators, primary screen, cell-based, HTS, luciferase reporter. NIH 3T3 STAT1-luciferase reporter, IFN-gamma, luminescence; 100% = IFN-gamma alone, no compound. activation (% of control), % at 5.5 µM. 2.6% of 200,000 active. AID 932, 2007;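 active = activation above the screen-wide mean activation plus 3 SD, cut at about 130% in these data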;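 also: raw ratio to IFN-gamma control signal so 100% means no change and 0% no light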
PERK inhibitor: block of dimerizer-induced PERK translation repression, primary screen, PERK inhibitor project, CHO PERK-DD cells, SEAP luminescence, HTS | Eukaryotic translation initiation factor 2-alpha kinase 3 (Homo sapiens), Q9NZJ5 | CHO PERK-DD fusion, SEAP luminescence translation reporter | inhibition, % at 5.6 µM | 0.17% of 220,000 active | AID 1416, 2008;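 active = inhibition above the mean inhibition of all tested compounds plus 3 SD, set separately per screening campaign, cut at about 2.9% in these data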;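 also: PERK kinase domain activated by AP20187 dimerizer at 100 nM; 0% = DMSO with dimerizer and 100% = rapamycin at 8.4 µM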
AHR activator: AHR activators, primary screen, cell-based, luminescence, luciferase reporter, human | AHR-responsive luciferase reporter cells | activation, % at 5 µM | 2.5% of 320,000 active; in the data active = activation above about 47%;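 also: 0% = vehicle wells and 100% = reference agonist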
APP 5'UTR act: activators of APP 5'UTR luciferase reporter, primary screen, SH-SY5Y cells. SH-SY5Y APP 5'UTR luciferase reporter, luminescence; zero percent = DMSO vehicle wells. activation, % at 2 µM. 1% of 190,000 active. AID 1276, 2008;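 active = activation above a set limit, based on mean plus 3 SD of controls, cut at about 140% in these data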
NF-kB expr up: activators of NF-kB expression in neurons, primary screen, cell-based, HTS; 1.6% of 190,000 active; fold change at 12.5 µM; human neuronal cells, NF-kB reporter expression; stronger effect = higher value; in the data active = fold change above about 3.3
AHR act cf: AHR activators, confirmation, cell-based, luminescence, luciferase reporter, human. activation, % at 9 µM. shares compounds with AHR activator. 87% of 2,300 active. human cells, AHR-responsive luciferase reporter; in the data active = activation above about 49%;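 also: HepG2 hepatoma cells carrying a DRE-driven firefly luciferase reporter; 0% = vehicle wells and 100% = reference agonist wells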
PXR act counter: human PXR activators, counter-screen for AHR activator project, cell-based, luciferase luminescence; shares compounds with AHR activator; cell-based PXR reporter; AID 434939, 2010; activation, % at 11.6 µM; 88% of 2,300 active; in the data active = activation above about 11%;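 also: human hepatoma DPX-2 cells expressing full-length human PXR; 0% = DMSO and 100% = reference agonist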
The depositor's hits bear a star; nt = not tested or not shown.

SMILES | MDM2 E3 inh | STAT1 act | PERK inhibitor | AHR activator | APP 5'UTR act | NF-kB expr up | AHR act cf | PXR act counter
Cc1ccc(NC(=O)c2cccs2)cc1NC(=O)c1ccc(F)cc1 | nt | nt | nt | 39 | nt | nt | nt | nt
O=c1[nH]c(S)nc2sc3c(c12)CCCC3 | -15 | 106 | 1 | 5 | -6 | 0.99 | nt | nt
CCCNC(=O)c1ccc2c(=O)c(O)c(-c3cccc(Br)c3)[nH]c2c1 | 17 | nt | nt | 19 | nt | nt | nt | nt
COc1cc(OC)cc(-c2nnc(SCC(=O)N3CCCCC3)o2)c1 | -11 | 93 | -1 | 83* | 1 | 1.1 | 35 | 72*
Cc1ccc(C(=O)NCCC(=O)N2CCCC2)cc1 | nt | nt | nt | 5 | nt | nt | nt | nt
CCCCCCn1c(SCC(=O)c2c(N)n(C)c(=O)n(C)c2=O)nc2ccccc21 | -3 | 96 | 0 | 0 | -1 | 0.89 | nt | nt
CCN(CC)C(=O)c1sc(NC(=O)c2c(OC)cccc2OC)c(C#N)c1C | -7 | 100 | 1 | 132* | 0 | 1.4 | 92* | 173*
CC1Oc2ccccc2OC1C(=O)Nc1nccs1 (stereo unspecified) | nt | nt | nt | 80* | nt | nt | 105* | 10*
O=C(Nc1cccnc1)Nc1ccc2c(c1)OCO2 | -16 | 120 | 0 | 85* | 0 | 1.9 | 91* | 16*
Cc1nnc(Sc2cc(C(=O)NC3CC3)c3ccccc3n2)s1 | -4 | nt | -1 | 27 | nt | nt | nt | nt
Cc1ccc(C(=O)O[C@H](C(=O)O)[C@H](OC(=O)c2ccc(C)cc2)C(=O)O)cc1 | nt | nt | nt | 0 | nt | nt | nt | nt
N/C(=N\OC(=O)c1ccc(Cl)c(Cl)c1)c1cccnc1 | -13 | 118 | 0 | 80* | 1 | 4* | 80* | 14*
COc1ccc(OC)c(NC(=O)c2ccc3c(c2)OCO3)c1 | nt | nt | nt | 112* | nt | nt | 102* | 22*
C/C(N)=C(/C#N)C(=O)CSc1nc(-c2ccccc2)c(-c2ccccc2)o1 | nt | nt | nt | 12 | nt | nt | nt | nt
COc1ccc(/C=C/C(=O)c2oc3ccc(F)cc3c2C)cc1 | 13 | 88 | 0 | 81* | 17 | 1.1 | 130* | 75*
CCCCCCCCCCOC(=O)C[N+](C)(C)C/C=C(/C)Cl | -13 | 81 | 1 | -2 | 7 | 1.1 | nt | nt
Cc1ccc2cc3c(NC(=O)c4cccnc4)nn(C)c3nc2c1 | -25 | 98 | 1 | 114* | -12 | 0.82 | 93* | 14*
COC(=O)c1c(C)[nH]c(O)c1C=Nc1ccc(Oc2ccccc2)cc1 | -70 | 105 | 1 | -3 | 39 | 1.1 | nt | nt
N#CCCN(Cc1cccs1)C(=O)Nc1ccccc1 | 0 | nt | 0 | -3 | nt | nt | nt | nt
Cc1cccc(NC(=O)c2ccc([N+](=O)[O-])s2)n1 | nt | nt | nt | 1 | nt | nt | nt | nt
COCCNc1oc(/C=C/c2ccccc2)nc1C#N | -7 | nt | -2 | 47 | nt | nt | nt | nt
COc1cc(NC(=O)c2cc(CC(C)C)on2)c(OC)cc1Cl | -13 | 105 | 0 | 91* | -12 | 0.99 | 86* | 15*
O=C(N/N=C/c1sc(N2CCOCC2)nc1-c1ccccc1)c1ccc(O)cc1 | 0 | 95 | 1 | 95* | 4 | 0.52 | 49* | 11*
COC(=O)C1=C(C(=O)OC)[C@@H]2N(C)c3ccc(OC)cc3[C@@]23C[C@@H](C(=O)OC)N(C(=O)c2cc(C)oc2C)C3=N1 | nt | nt | nt | 6 | nt | nt | nt | nt
CCN1C(=O)[C@H]2[C@@H](c3ccc(-c4cccc(Cl)c4)cc3)N[C@@](C)(C(=O)OC)[C@H]2C1=O | nt | nt | nt | 4 | nt | nt | nt | nt
Nc1nc(-c2ccc(Br)cc2)cs1 | -15 | 119 | 0 | 9 | 19 | 1.8 | nt | nt
Cc1cc2nn(-c3ccc(Cl)cc3)nc2cc1N | nt | nt | nt | 81* | nt | nt | 192* | 24*
c1ccc(-c2nc3cc4ccccc4cc3[nH]2)nc1 | -5 | 60 | 0 | 114* | 157* | 2.8 | 44 | 23*
COc1ccc(/C=C/C(=O)N2CCCc3ccccc32)cc1 | -4 | 110 | 0 | 29 | -3 | 1.2 | nt | nt
COc1ccc(/C(O)=C2/C(=O)C(=O)N(c3ccccn3)C2c2cccc(Cl)c2)cc1 (stereo unspecified) | nt | nt | nt | -1 | nt | nt | nt | nt
